Where a chain is given by its changes, count along the chain named. Names and notes keep the numbering of the source. Values joined by “and” are separate entries in the source; they are usually repeats but may differ in a detail not shown here. Identical values can stand only once. “Also recorded” adds a separate entry of the source.
Assays:
RAW macrophages = assay: Cytotoxicity of MAPK inhibitors; type: cell-based, mouse; settings: unpublished data
p300 HAT domain = assay: In vitro acetylation of MKP-1 docking domain peptides by p300; type: biochemical; settings: recombinant p300 HAT domain, labelled acetyl-CoA, 30°C 10 min, autoradiography
NOS2 = NOS2 protein levels by immunoblot in RAW cells; type: cell-based, mouse; settings: macrophages, TLR agonist 16 h
How it was run: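 RAW 264.7 cells were handled in two ways. For agonist response, cells were exposed to the TLR agonists PGN, poly(I:C), LPS or E. coli for 16 h, with or without TSA. For TSA dose-response, cells were pretreated with increasing TSA for 1 h, then given LPS 100 ng/ml for 6 h, with ERα as the blot control. In both, lysates were immunoblotted for NOS2.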

HEK293 cells = assay: Acetylation of HA-MKP-1 in HEK293 cells; type: cell-based; settings: IP acetyl-lysine, blot HA
phospho-p38 = assay: Dephosphorylation of recombinant phospho-p38 by recombinant MKP-1; type: biochemical; settings: for dephosphorylation of phospho-p38, without p300: recombinant MKP-1, immunoblot; for dephosphorylation of phospho-p38, effect of adding p300: recombinant MKP-1 acetylated with p300, immunoblot
How it was run: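 Recombinant His-MKP-1 made from pRSET-His-MKP-1 by in vitro transcription and translation. It was incubated with recombinant p300 and cold acetyl-CoA, or with control. It was then incubated with recombinant phospho-p38, and remaining phospho-p38 was detected by immunoblotting.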

p38 = assay: Phospho-p38 in MKP-1 KO MEFs rescued with MKP-1; type: cell-based, mouse; settings: 4-HT, then LPS and TSA 1 h
How it was run: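 MKP-1−/− fibroblasts were immortalized with SV40 T-antigen and transfected with MKP-1(WT)-ERα or MKP-1(K57R)-ERα. Expression was induced with 200 nM 4-hydroxytamoxifen, then cells were treated with LPS and TSA for 1 h. Lysates were immunoblotted for phospho-p38, total p38 and the ER tag.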

TNF-α = assay: LPS-induced TNF-α RNA in MKP-1 KO MEFs rescued with MKP-1; type: cell-based, mouse; settings: 4-HT, then LPS and TSA 1 h; RT-PCR
MKP-1 catalytic = type: biochemical; settings: OMFP, A 477 nm, 30°C, 0–40 min, n = 2 ± SD
How it was run: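 Recombinant MKP-1 (0.66 μg) was acetylated or not with recombinant p300 HAT (2.5 μg) and 5 μl of 1 mM acetyl-CoA stock for 30 min at 30°C. Recombinant p38 (2 μg) or control was added for 1 h at 30°C. The substrate 3-O-methylfluorescein phosphate was then added and A477 nm monitored at 30°C. n = 2, ± SD.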

## C[S+]([O-])c1ccc(-c2nc(-c3ccncc3)c(-c3ccc(F)cc3)[nH]2)cc1 (centres unmarked) [SB203580]
RAW macrophages
  cytotoxicity: not cytotoxic

## Oc1c2ccccc2c2c3c(cccc13)N=N2 [SP600125]
RAW macrophages
  cytotoxicity: not cytotoxic

## N#CC(=C(/N)Sc1ccccc1N)/C(C#N)=C(/N)Sc1ccccc1N [U0126]
RAW macrophages
  cytotoxicity: not cytotoxic

## RFSTIVRRRAKGAMGLEHIVPNAELRGRLLA [MKP-1(47–76)(WT)]
p300 HAT domain
  acetylation of peptide by p300: p300 acetylates MKP-1(47–76)

## RFSTIVRRRARGAMGLEHIVPNAELRGRLLA [MKP-1(47–76)(K57R)]
p300 HAT domain
  acetylation of peptide by p300: p300 cannot acetylate MKP-1(47–76)(K57R)

## peptidoglycan
NOS2
  NOS2 expression, activation by TLR agonist alone: can activate NOS2 expression in macrophages

B1: HA-MKP-1(K57R) (protein, UniProt P28562 1-367, looked up, variant K57R)
Dual specificity protein …: MVMEVGTLDAGGLRALLGERAAQCLLLDCRSFFAFNAGHIAGSVNVRFSTIVRRRARGAMGLEHIVPNAELRGRLLAGAYHAVVLLDERSAALDGAKRDGTLALAAGALCREARAAQVFFLKGGYEAFSASCPELCSKQSTPMGLSLPLSTSVPDSAESGCSSCSTPLYDQGGPVEILPFLYLGSAYHASRKDMLDALGITALINVSANCPNHFEGHYQYKSIPVEDNHKADISSWFNEAIDFIDSIKNAGGRVFVHCQAGISRSATICLAYLMRTNRVKLDEAFEFVKQRRSIISPNFSFMGQLLQFESQVLAPHCSAEAGSPAMAVLDRGTSTTTVFNFPVSIPVHSTNSALSYLQSPITTSPSC
modifications: HA tag
HEK293 cells
  acetylation of HA-MKP-1 in cells in response to LPS and TSA: MKP-1(K57R) is not

B2: MKP-1(K57R) (protein, UniProt P28562 1-367, looked up, variant K57R)
Dual specificity protein …: B1 Dual specificity protein …
phospho-p38
  dephosphorylation of phospho-p38, without p300: can decrease the phosphorylation of p38
  dephosphorylation of phospho-p38, effect of adding p300: no further effect on MKP-1 dephosphorylation of p38
p38
  effect of TSA on phospho-p38 in MKP-1 KO MEFs after ectopic expression: cannot restore the effects of TSA upon phospho-p38
TNF-α
  effect of TSA on LPS-induced TNF-α in MKP-1 KO MEFs after ectopic expression: not with MKP-1(K57R)

B3: MKP-1: Recombinant MKP-1, acetylated or not with p300 and acetyl-CoA (protein, UniProt P28562 1-367, looked up)
Dual specificity protein …: B1 Dual specificity protein … with R57K
modifications: optionally acetylated
MKP-1 catalytic
  phosphatase activity, effect of recombinant p38: increases the phosphatase activity of MKP-1
MKP-1 catalytic; p300 and acetyl-CoA 30 min at 30°C, then p38 1 h at 30°C
  increase of phosphatase activity by acetylation in the presence of p38: ~125% and > 100%
MKP-1 catalytic; p300 and acetyl-CoA
  phosphatase activity, effect of acetylation without p38: negligible effect on phosphatase activity; also recorded: does not affect phosphatase activity of the enzyme alone

B4: MKP-1(WT): recombinant or ectopically expressed wild-type MKP-1 (protein)
chain: MVMEVGILDAGGLRALLREGAAQCLLLDCRSFFAFNAGHIAGSVNVRFSTIVRRRAKGAMGLEHIVPNAELRGRLLAGAYHAVVLLDERSASLDGAKRDGTLALAAGALCREARSTQVFFLQGGYEAFSASCPELCSKQSTPTGLSLPLSTSVPDSAESGCSSCSTPLYDQGGPVEILSFLYLGSAYHASRKDMLDALGITALINVSANCPNHFEGHYQYKSIPVEDNHKADISSWFNEAIDFIDSIKDAGGRVFVHCQAGISRSATICLAYLMRTNRVKLDEAFEFVKQRRSIISPNFSFMGQLLQFESQVLAPHCSAEAGSPAMAVLDRGTSTTTVFNFPVSIPVHPTNSALNYLKSPITTSPSC
modifications: left off: ERα ligand-binding domain, end not stated, kept
phospho-p38
  dephosphorylation of phospho-p38, without p300: reduces phosphorylation of p38
  dephosphorylation of phospho-p38, effect of adding p300: further decrease in phosphorylation of p38
p38
  effect of TSA on phospho-p38 in MKP-1 KO MEFs after ectopic expression: restores the ability of TSA to decrease phospho-p38 levels

From PMC2413043 (The Journal of Experimental Medicine, 2008)
